Compound activity (PubChem BioAssay)
RBBP9 inh: human RBBP9 inhibitors, primary screen, biochemical, fluorescence polarization, FP-Rh probe, HTS. Serine hydrolase RBBP9 (Homo sapiens), O75884. recombinant RBBP9. inhibition, % at 7.94 µM. 0.2% of 220,000 active. AID 1515, 2009;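 active = inhibition above the campaign mean of all tested compounds plus 3 SD, cut at about 14% in these data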;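 note: plate controls were DMSO wells with RBBP9 for no effect and wells lacking RBBP9 protein for full effect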
Target sequence (O75884 whole entry, looked up): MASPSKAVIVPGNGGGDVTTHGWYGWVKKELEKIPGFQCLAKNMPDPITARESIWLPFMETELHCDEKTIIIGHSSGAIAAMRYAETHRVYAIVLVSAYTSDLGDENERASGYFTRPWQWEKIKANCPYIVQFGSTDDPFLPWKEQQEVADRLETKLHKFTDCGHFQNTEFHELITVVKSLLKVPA
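Measured by: FP readout at 525/598 nm; material: recombinant human RBBP9; also added: Serine-hydrolase probe FP-Rh, 375 nM pre-mixing; medium: Tris buffer pH 8.0, NaCl, Pluronic; replication: one well per compound; doses: one concentration, 7.94 µM nominal, 0.794% DMSO; timing: preincubation 30 min plus labeling 45 min at 25 °C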
pPAFAH inh: pPAFAH enzyme inhibitors, primary screen, biochemical, fluorescence polarization, human; AID 463082, 2010; Platelet-activating factor acetylhydrolase (Homo sapiens), Q13093; recombinant pPAFAH, FP-rhodamine probe fluorescence polarization; inhibition, % at 3.39 µM; 1.5% of 330,000 active;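 active = inhibition above the mean inhibition across the screen plus 3 SD, cut at about 25% in these data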;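 note: inhibitors block binding of the rhodamine activity-based probe so polarization drops; 0% = enzyme with DMSO and 100% = wells lacking pPAFAH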
PAFAH1B3 FP inh: PAFAH1B3 enzyme inhibitors, primary screen, biochemical, fluorescence polarization, human | Platelet-activating factor acetylhydrolase IB subunit alpha1 (Homo sapiens), Q15102 | recombinant PAFAH1B3, FP-rhodamine probe | inhibition, % at 3.39 µM | 0.28% of 340,000 active;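 active = inhibition above the screen-wide average of all tested compounds plus 3 SD, cut at about 25% in these data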;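 note: 0% = enzyme with DMSO only and 100% = wells lacking PAFAH1B3 protein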
Target sequence (Q15102 whole entry, looked up): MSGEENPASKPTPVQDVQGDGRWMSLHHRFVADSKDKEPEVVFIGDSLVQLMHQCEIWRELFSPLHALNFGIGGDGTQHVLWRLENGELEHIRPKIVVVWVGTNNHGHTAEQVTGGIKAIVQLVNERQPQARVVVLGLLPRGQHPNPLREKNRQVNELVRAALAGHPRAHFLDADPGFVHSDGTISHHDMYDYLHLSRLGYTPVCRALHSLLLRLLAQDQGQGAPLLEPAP
PAFAH2 FP inh: PAFAH2 enzyme inhibitors, primary screen, biochemical, fluorescence polarization, human; AID 492956, 2010; recombinant PAFAH2, FP-rhodamine activity probe; 0.99% of 340,000 active; Platelet-activating factor acetylhydrolase 2, cytoplasmic (Homo sapiens), Q99487; inhibition, % at 3.39 µM;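 active = inhibition above the mean over all tested compounds plus 3 SD, cut at about 30% in these data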;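 note: inhibitors block probe labeling of enzyme so polarization drops; 0% = enzyme with DMSO and 100% = wells lacking PAFAH2 protein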
PAFAH1B2 FP inh: PAFAH1B2 enzyme inhibitors, primary screen, biochemical, fluorescence polarization, human | recombinant PAFAH1B2, FP-rhodamine activity probe | inhibition, % at 3.39 µM | Platelet-activating factor acetylhydrolase IB subunit alpha2 (Homo sapiens), P68402 | 1.2% of 340,000 active;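 active = inhibition above the mean of all tested compounds plus 3 SD, cut at about 24% in these data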;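 note: 0% = enzyme with DMSO and 100% = wells lacking PAFAH1B2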
Target sequence (P68402 whole entry, looked up): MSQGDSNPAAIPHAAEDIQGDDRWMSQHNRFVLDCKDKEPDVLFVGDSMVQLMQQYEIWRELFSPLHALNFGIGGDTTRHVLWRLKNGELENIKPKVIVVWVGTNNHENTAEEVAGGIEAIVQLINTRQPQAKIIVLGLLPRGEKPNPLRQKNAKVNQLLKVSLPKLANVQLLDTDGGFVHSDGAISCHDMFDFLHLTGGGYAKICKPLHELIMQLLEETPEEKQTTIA
PAFAH1B3 conf FP: PAFAH1B3 enzyme inhibitors, confirmation, biochemical, fluorescence polarization, human; 30% of 390 active; recombinant PAFAH1B3, FP-Rh activity-based probe; inhibition, % at 3.39 µM; shares compounds with PAFAH1B3 FP inh;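 active = average inhibition over triplicate runs above the hit cutoff set in the earlier primary screen, cut at about 25% in these data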;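 note: 0% = enzyme with DMSO and 100% = wells lacking PAFAH1B3 protein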
Starred values were filed as active, the others as inactive; . = no result shown. Compounds with a hit are over-represented: about 2.7% of the library has one in this group of screens.

SMILES	RBBP9 inh	pPAFAH inh	PAFAH1B3 FP inh	PAFAH2 FP inh	PAFAH1B2 FP inh	PAFAH1B3 conf FP
N#Cc1cc2c(nc1SCC(=O)N1CCOCC1)CCCCC2	4.0	13.6	26.1*	0.9	-2.2	8.9
Cc1cccc(NC(=O)CN2C(=O)N/C(=C\c3ccc(-c4cccc(C(=O)O)c4)o3)C2=O)c1	-0.3	10.5	81.1*	5.7	7.7	76.3*
Cc1c(Cl)ccc(S(=O)(=O)NCCCn2ccnc2)c1Cl	.	2.1	16.6	0.9	5.8	.
COc1cc(NCCCCCCN)c2ncccc2c1OC	.	.	56.7*	10.5	13.7	20.1
CC(=O)c1c(C)oc2c1C(=O)c1ccccc1C2=O	-2.9	0.4	27.6*	3.6	6.9	20.9
Cc1ccc(C(C)C)c(OCc2ccc(C(=O)N/N=C/c3ccc(O)cc3O)cc2)c1	0.1	14.2	41.9*	-0.8	23.1	25.9*
COC(=O)c1cc(C)sc1NC(=O)CN1CCN(C(=O)c2ccco2)CC1	.	-0.5	16.1	4.4	-1.3	.
O=C(NN=c1c(=O)c2ccccc2c1=O)c1ccccc1	-12.3	-0.9	37.5*	3.0	1.5	31.7*
CCc1ccc(/C=C/C(=O)C2C(=O)c3ccccc3C2=O)cc1	9.2	10.4	27.6*	10.9	8.7	8.0
O=C(O)c1ccccc1NCc1cccs1	.	8.4	9.4	5.1	9.1	.
COc1ccc(/C=C2\C(=O)ON=C2c2ccccc2)cc1	.	-0.4	0.1	7.3	5.9	.
O=[N+]([O-])c1ccc(O)c(-c2nn[nH]n2)c1	7.9	1.4	27.6*	-1.6	11.3	26.4*
N#CC1(C#N)C(c2ccccc2)OC23CCCCC2C1(C#N)C(=N)O3 (stereo not given)	7.6	15.8	20.4	25.9	15.0	.
Nc1ccc(N(CCO)CCO)cc1	1.8	14.0	37.6*	15.8	12.5	6.8
O=C1NC(c2cccc3ccccc23)Nc2ccccc21 (stereo not given)	.	.	8.1	5.8	1.0	.
COc1cc(NCCCC(C)N)c2ncccc2c1 (stereo not given)	-6.1	.	53.1*	24.1	18.3	7.5
O=C(Cn1c(=S)[nH]c2ccccc2c1=O)N1CCN(c2ccccc2)CC1	-0.7	6.7	25.7*	-24.7	-13.9	10.9
CC(C)COP(=O)(CNC(=O)CN1C(=O)c2ccccc2S1(=O)=O)OCC(C)C	1.2	2.9	0.0	4.2	2.2	.
Cc1ccc(SC(CC(=O)c2ccc(F)cc2)C(=O)O)cc1 (stereo not given)	.	1.2	11.4	6.8	7.5	.
CCOC(=O)c1c(C)oc2c1c(C=NCCO)c(O)c1ccccc12	-4.3	.	29.9*	8.8	7.1	12.0
CC1(C)CC(NC(=O)c2c(N)no[n+]2[O-])CC(C)(C)N1	-5.8	2.2	3.6	-6.2	-0.9	.
O=C(N1CCCCC1)C12CC3CC(C1)CC(C(=O)N1CCCCC1)(C3)C2	5.5	7.8	39.3*	0.1	3.5	9.8
O=C(O)c1ccc(NC2=C(n3nnc4ccccc43)C(=O)c3ccccc3C2=O)cc1	-8.1	0.6	28.5*	7.4	10.1	25.9*
COc1ccc(CC(=O)Nc2cccc(S(=O)(=O)N3CCCC3)c2)cc1OC	.	-0.6	4.3	-1.9	-0.5	.
Cc1cc(C)nc(N2CCC(C(=O)Nc3ccc(Oc4ccccc4)cc3)CC2)n1	-5.8	-2.3	108.4*	5.1	2.3	9.7
SMILES	RBBP9 inh	pPAFAH inh	PAFAH1B3 FP inh	PAFAH2 FP inh	PAFAH1B2 FP inh	PAFAH1B3 conf FP
Cc1ccccc1C(=O)NCC(=O)NCC1(N2CCOCC2)CCCCC1	.	-0.6	5.3	0.5	-3.6	.
COCCCNC(=O)c1ccc(-c2csc(C)n2)cc1	-3.1	7.0	2.6	8.2	0.4	.
O=C(NN1C(=O)c2ccccc2C1=O)C1CCCCC1	9.3	1.9	1.4	4.7	2.1	.
COc1ccc(CNC(=O)c2c(C)oc3c2C(=O)c2ccccc2C3=O)cc1	-6.8	-1.8	37.0*	24.5	8.4	18.0
O=C(NCCS(=O)(=O)N1CCN(c2ccccc2F)CC1)c1cccc(Br)c1	.	3.4	2.9	-2.4	-7.4	.
Cc1ccc(C(=O)CNc2cc(C)ccc2C)cc1	.	3.9	1.9	-8.8	0.4	.
CC(=O)c1sc(C(C)(C)C)cc1NC(=O)/C=C/C(=O)O	-10.2	0.0	43.6*	11.6	5.8	35.1*
Cc1ccc(CN2C(=O)CSC2c2ccccc2F)cc1 (stereo not given)	.	2.7	5.3	-1.1	8.7	.
Nc1cnccc1C(=O)O	-8.1	17.6	27.9*	16.1	13.2	18.6
COc1cc(/C=C2\C(=N)N3N=C(S(=O)(=O)CC(C)C)SC3=NC2=O)ccc1OC(=O)c1ccco1	.	4.5	.	.	.	.
O=C(Cn1ncc(Cl)c(Cl)c1=O)N1CCc2ccccc21	-5.1	.	27.6*	10.2	0.3	21.9
Cc1csc(=O)n1CCC(=O)OCC(=O)NNC(=O)c1ccc(Cl)cc1	.	.	-3.3	5.8	2.7	.
Cc1cccc(NC(=O)NNC(=O)c2ccc3ccccc3c2O)c1	.	.	42.5*	-5.8	18.2	81.7*
Cc1ccc(NC(=O)NNC(=O)c2cc3ccccc3cc2O)cc1	.	21.4	46.2*	-13.0	20.9	75.6*
COc1ccc(CC(=O)OCC(=O)NC2CCCCCC2)cc1OC	.	.	5.3	27.9	4.2	.
Nc1ccc(C(=O)NC2CCSc3ccccc32)cc1[N+](=O)[O-] (stereo not given)	.	9.6	2.6	4.3	1.3	.
O=C(NNC(=O)c1ccccc1F)c1ccc(S(=O)(=O)N2CCCC2)cc1	.	0.8	8.8	-1.9	4.1	.
O=C1c2ccccc2C(=O)c2c1oc(C(F)(F)F)c2C(=O)c1ccccc1	-0.6	3.8	40.4*	14.0	10.6	26.8*
COc1cc(C#N)c(NC(=O)CN2CCN(CCO)CC2)cc1OC	-0.7	-6.9	0.2	-3.2	-0.7	.
O=C1ON=C(c2ccccc2)/C1=C/c1ccc(O)c(O)c1	.	7.3	29.3*	10.1	8.1	46.6*
Cc1ccc(CNc2ccc(O)cc2)cc1	9.7	.	39.0*	22.1	17.7	9.5
CCn1cc(C(=O)N[C@H](C(=O)NCCCN2CCOCC2)C(C)C)c(=O)c2cc3c(cc21)OCO3	.	-1.2	5.0	3.4	9.6	.
COc1ccc(C(=O)NCCCn2ccnc2)cc1[N+](=O)[O-]	-1.7	0.3	8.0	-1.6	-1.5	.
ONC(=Nc1cccc(C(F)(F)F)c1)c1cccnc1	7.3	0.8	8.6	3.9	6.6	.
